Activity calls are given as the source filed them. No cut-off for these calls is given here.
Key:
HCT-15 [1] = experiment: Cell cycle arrest in human HCT15 cells assessed as accumulation at sub-G1 phase at 20 uM after 12 hrs using propidium-iodide staining by flow-cytometry (reference value: 5.2 %); type: functional
HCT-15 [2] = experiment: Antineoplastic activity against human HCT15 cells xenografted in nude BALB/c mouse assessed as tumor growth inhibition at 2 to 5 mg/kg, ip 3 times a week for 4 weeks; type: functional, organism-based
In short: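 HCT-15 cells (2 × 10^6 in 200 μL medium) implanted subcutaneously in flanks of BALB/c-nu (nu/nu) mice; dosing began at ca. 80 mm3 tumours; groups of five, randomized. 2 or 5 mg/kg given ip three times weekly in ethanol–cremophor–H2O (0.5:0.5:99), vehicle controls; caliper volume (3.14·L·W·H/6) three times weekly for 30 days; Ki-67 immunohistochemistry on tumour sections (1:250, 4 °C overnight, DAB, hematoxylin counterstain).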

HCT-15 [3] = experiment: Cell cycle arrest in human HCT15 cells assessed as accumulation at G2/M phase at 10 uM after 24 hrs using propidium-iodide staining by flow-cytometry (reference value: 22.4 %); type: functional
HCT-15 [4] = experiment: Cell cycle arrest in human HCT15 cells assessed as accumulation at G0/G1 phase at 20 uM after 12 hrs using propidium-iodide staining by flow-cytometry (reference value: 44.4 %); type: functional
HCT-15 [5] = experiment: Cell cycle arrest in human HCT15 cells assessed as accumulation at S phase at 5 uM after 12 hrs using propidium-iodide staining by flow-cytometry (reference value: 34.7 %); type: functional
SW-620 = experiment: Growth inhibition of human SW620 cells; type: functional, cell-based
In short: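 SRB assay: cells at 5 × 10^4 cells/mL were exposed to a concentration series for 3 days, fixed with 10% TCA and stained with sulforhodamine B. Survival was expressed as % of solvent-treated control and IC50 taken by nonlinear regression of % survival versus concentration. Media held 10% heat-inactivated FBS plus antibiotics: RPMI (HCT-15, HCT 116, HT-29), RPMI with 25 mM HEPES (SW480, SW620), DMEM (MRC-5, Hs68). Cultures were kept at 37 C, 5% CO2.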

HCT-15 [6] = experiment: Cell cycle arrest in human HCT15 cells assessed as increase in cyclin D1 expression up to 10 uM after 12 to 24 hrs by Western blot analysis; type: functional, cell-based
In short: (§1)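 HCT-15 cells in RPMI/10% FBS exposed to test compound at various concentrations; lysates quantified by BCA, 30–50 μg protein run on 10% SDS-PAGE, transferred to PVDF, blocked 1 h in 5% milk/PBST, primary antibodies overnight at 4 °C, HRP anti-mouse IgG 1:1500 for 3 h at room temperature, ECL detection.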

HCT-15 [7] = experiment: Induction of apoptosis in human HCT15 cells assessed as suppression of Bcl-xL expression at 5 to 20 uM after 24 hrs by Western blot analysis; type: functional, cell-based
In short: (§2)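 HCT-15 cells (RPMI, 10% heat-inactivated FBS, antibiotics-antimycotics, 37 C, 5% CO2) exposed to compound. Cells lysed, protein measured by BCA, 30-50 μg per lane resolved on 10% SDS-PAGE and electroblotted to PVDF. Membranes blocked 1 h in 5% nonfat milk/PBST, probed with primary antibodies overnight at 4 C, then HRP anti-mouse IgG 1:1500 for 3 h at room temperature. Detection by ECL; β-actin antibody available.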

HCT-15 [8] = experiment: Induction of apoptosis in human HCT15 cells assessed as PARP cleavage at 20 uM after 12 to 24 hrs by Western blot analysis; type: functional, cell-based; in short: as §1
HCT-15 [9] = experiment: Cell cycle arrest in human HCT15 cells assessed as accumulation at sub-G1 phase at 20 uM after 24 hrs using propidium-iodide staining by flow-cytometry (reference value: 6.5 %); type: functional
HCT-15 [10] = experiment: Induction of apoptosis in human HCT15 cells assessed as change in Bax expression at 5 to 20 uM after 24 hrs by Western blot analysis; type: functional, cell-based; in short: as §1
HCT-15 [11] = experiment: Cell cycle arrest in human HCT15 cells assessed as accumulation at S phase at 10 uM after 24 hrs using propidium-iodide staining by flow-cytometry (reference value: 34.1 %); type: functional
HCT-15 [12] = experiment: Cell cycle arrest in human HCT15 cells assessed as accumulation at sub-G1 phase at 5 uM after 24 hrs using propidium-iodide staining by flow-cytometry (reference value: 6.5 %); type: functional
HCT-15 [13] = experiment: Induction of apoptosis in human HCT15 cells assessed as increase in caspase-9 expression after 12 to 24 hrs by Western blot analysis; type: functional, cell-based; in short: as §2
HCT-15 [14] = experiment: Cytotoxicity against human HCT15 cells assessed as morphological changes with distinct rounded shapes and detachment after 12 to 24 hrs by phase-contrast microscopy; type: functional, cell-based
In short: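 HCT-15 cells treated with 0–20 μM for 12 and 24 h, vehicle-treated controls; morphology examined and photographed under phase-contrast microscope.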

## C[C@H]1CC[C@@]2(OC1)O[C@H]1C[C@H]3[C@@H]4CC[C@@H]5C[C@@H](O[C@@H]6O[C@H](CO)[C@H](O)[C@H](O)[C@H]6O[C@@H]6O[C@H](CO)[C@@H](O)[C@H](O)[C@H]6O)CC[C@]5(C)[C@H]4CC[C@]3(C)[C@H]1[C@@H]2C [TIMOSAPONIN AIII]
HCT-15 [1]
  Activity: 41.8%
HCT-15 [2]
  TGI: Active
HCT-15 [3]
  Activity: 30.4%
HCT-15 [4]
  Activity: 12.2%
HCT-15 [5]
  Activity: 22.5%
SW-620
  IC50: 11.1 µM
HCT-15 [6]
  Activity: Active
HCT-15 [7]
  Activity: Active
HCT-15 [8]
  Activity: Active
HCT-15 [9]
  Activity: 39.7%
HCT-15 [10]
  Activity: inactive
HCT-15 [11]
  Activity: 15.3%
HCT-15 [12]
  Activity: 7.2%
HCT-15 [13]
  Activity: Active
HCT-15 [14]
  Activity: Dose-dependent effect

Reference: ChEMBL document CHEMBL2146382, “Cytotoxic and antineoplastic activity of timosaponin A-III for human colon cancer cells” (J Nat Prod, 2011)
